Assay results reported in ChEMBL document CHEMBL4325893, “Synthesis and antibacterial profiles of targeted triclosan derivatives” (2019).
≈ marks a conversion by molar mass, not a printed value.

Tests used:
Escherichia hermannii = assay: Antibacterial activity against Escherichia hermannii 33650 after 18 hrs; assay type: functional; settings: Atlantibacter hermannii, 33650, 18 h
Procedure, shortened: (§1)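 Broth microdilution in Nutrient Broth No. 2; stocks in ethanol diluted to 0.01–128 µg/ml (triclosan) or 0.25–256 µg/ml (glycosides). Overnight 37 °C NB2 cultures diluted 1 in 10^4 in saline and added to the dilutions. Incubation at 37 °C with agitation, OD read every 15 min; MIC is the lowest concentration preventing any OD rise after 18 h.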

Bacillus subtilis = assay: Antibacterial activity against Bacillus subtilis NCTC 10073 after 18 hrs; assay type: functional; settings: NCTC 10073, 18 h; procedure, shortened: as §1
[1] = Antibacterial activity against Salmonella enterica subspecies enterica serotype Arizonae OCC 706 after 18 hrs; assay type: functional, Salmonella enterica subsp. enterica serovar Arizonae; settings: OCC 706, 18 h; procedure, shortened: as §1
Proteus mirabilis = assay: Antibacterial activity against Proteus mirabilis ATCC 12453 after 18 hrs; assay type: functional; settings: ATCC 12453, 18 h; procedure, shortened: as §1
[2] = Antibacterial activity against Enterobacter cloacae ATCC 13047 after 18 hrs; assay type: functional, Enterobacter cloacae subsp. cloacae; settings: ATCC 13047, 18 h; procedure, shortened: as §1
Staphylococcus aureus [3] = assay: Antibacterial activity against Staphylococcus aureus NCTC 13758 after 18 hrs; assay type: functional; settings: NCTC 13758, 18 h; procedure, shortened: as §1
Aeromonas hydrophila = assay: Antibacterial activity against Aeromonas hydrophila OCC 778 after 18 hrs; assay type: functional; settings: OCC 778, 18 h; procedure, shortened: as §1
Staphylococcus aureus [4] = assay: Antibacterial activity against Staphylococcus aureus ATCC 9144 after 18 hrs; assay type: functional; settings: ATCC 9144, 18 h; procedure, shortened: as §1
[5] = Antibacterial activity against Salmonella enterica subspecies enterica serotype Infantis OCC 2133 after 18 hrs; assay type: functional, Salmonella enterica subsp. enterica serovar Infantis; settings: OCC 2133, 18 h; procedure, shortened: as §1
Streptococcus pneumoniae = assay: Antibacterial activity against Streptococcus pneumoniae 6305 after 18 hrs; assay type: functional; settings: Streptococcus pneumoniae, 6305, 18 h
Procedure, shortened: (§2)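 Broth microdilution in Nutrient Broth No. 2. Ethanol stocks were diluted in broth to 0.01–128 µg/ml for triclosan and 0.25–256 µg/ml for glycosides. Overnight 37°C NB2 cultures were diluted 1 in 10^4 in saline and added to the wells. Plates were incubated at 37°C with OD read every 15 min after agitation. MIC was the lowest concentration giving no OD increase at 18 h.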

Streptococcus agalactiae = assay: Antibacterial activity against Streptococcus agalactiae OCC 182 after 18 hrs; assay type: functional; settings: OCC 182, 18 h; procedure, shortened: as §2
[6] = tested on: Staphylococcus haemolyticus; assay: Antibacterial activity against Staphylococcus haemolyticus OCC 2223 after 18 hrs; assay type: functional; settings: OCC 2223, 18 h; procedure, shortened: as §2
Citrobacter freundii = assay: Antibacterial activity against Citrobacter freundii 8090 after 18 hrs; assay type: functional; settings: Citrobacter freundii, 8090, 18 h; procedure, shortened: as §1
[7] = Antibacterial activity against Salmonella enterica subspecies enterica serotype Dublin OCC 627 after 18 hrs; assay type: functional, Salmonella enterica subsp. enterica serovar Dublin; settings: OCC 627, 18 h; procedure, shortened: as §1
Escherichia coli = assay: Antibacterial activity against Escherichia coli ATCC 10536 after 18 hrs; assay type: functional; settings: ATCC 10536, 18 h; procedure, shortened: as §1
[8] = tested on: Staphylococcus epidermidis; assay: Antibacterial activity against Staphylococcus epidermidis ATCC 12228 after 18 hrs; assay type: functional; settings: ATCC 12228, 18 h; procedure, shortened: as §1
Staphylococcus aureus [9] = assay: Antibacterial activity against Staphylococcus aureus OCC 106 after 18 hrs; assay type: functional; settings: OCC 106, 18 h; procedure, shortened: as §1
[10] = Antibacterial activity against Salmonella enterica subspecies enterica serotype Indiana OCC 597 after 18 hrs; assay type: functional, Salmonella enterica subsp. enterica serovar Indiana; settings: OCC 597, 18 h; procedure, shortened: as §1
Enterococcus faecalis = assay: Antibacterial activity against Enterococcus faecalis ATCC 29212 after 18 hrs; assay type: functional; settings: ATCC 29212, 18 h; procedure, shortened: as §1
Enterococcus faecium = assay: Antibacterial activity against Enterococcus faecium ATCC 19434 after 18 hrs; assay type: functional; settings: ATCC 19434, 18 h; procedure, shortened: as §1
[11] = tested on: Staphylococcus epidermidis; assay: Antibacterial activity against Staphylococcus epidermidis ATCC 14990 after 18 hrs; assay type: functional; settings: ATCC 14990, 18 h; procedure, shortened: as §1
Pseudomonas aeruginosa = assay: Antibacterial activity against Pseudomonas aeruginosa ATCC 27853 after 18 hrs; assay type: functional; settings: ATCC 27853, 18 h; procedure, shortened: as §1
Klebsiella pneumoniae = assay: Antibacterial activity against Klebsiella pneumoniae ATCC 10031 after 18 hrs; assay type: functional; settings: ATCC 10031, 18 h; procedure, shortened: as §1
[12] = tested on: Staphylococcus saprophyticus; assay: Antibacterial activity against Staphylococcus saprophyticus ATCC 15305 after 18 hrs; assay type: functional; settings: ATCC 15305, 18 h; procedure, shortened: as §2
Staphylococcus aureus [13] = assay: Antibacterial activity against Staphylococcus aureus ATCC 6538P after 18 hrs; assay type: functional; procedure, shortened: as §1
Serratia marcescens = assay: Antibacterial activity against Serratia marcescens OCC 217 after 18 hrs; assay type: functional; settings: OCC 217, 18 h; procedure, shortened: as §1
Streptococcus viridans = assay: Antibacterial activity against Streptococcus viridans OCC 234 after 18 hrs; assay type: functional; settings: OCC 234, 18 h; procedure, shortened: as §2
Salmonella enteritidis = assay: Antibacterial activity against Salmonella enterica subspecies enterica serotype Enteritidis 13076 after 18 hrs; assay type: functional, Salmonella enterica subsp. enterica serovar Enteritidis; settings: Salmonella enterica, 13076, 18 h; procedure, shortened: as §1
[14] = Antibacterial activity against Salmonella enterica subspecies enterica serotype Pullorum OCC 273 after 18 hrs; assay type: functional, Salmonella enterica subsp. enterica serovar Pullorum; settings: OCC 273, 18 h; procedure, shortened: as §1

Oc1cc(Cl)ccc1Oc1ccc(Cl)cc1Cl [TRICLOSAN]
MIC (Escherichia hermannii): 0.5 µg/mL (≈ 1.73 µM) | MIC (Bacillus subtilis): 1 µg/mL (≈ 3.45 µM) | MIC [1]: 0.5 to 1 µg/mL (≈ 1.73 to 3.45 µM) | MIC (Proteus mirabilis): 0.5 µg/mL (≈ 1.73 µM) | MIC [2]: 0.5 µg/mL (≈ 1.73 µM) | MIC (Staphylococcus aureus [3]): 0.01 µg/mL (≈ 0.0345 µM) | MIC (Aeromonas hydrophila): 8 µg/mL (≈ 27.6 µM) | MIC (Staphylococcus aureus [4]): 0.01 µg/mL (≈ 0.0345 µM) | MIC [5]: 0.5 to 1 µg/mL (≈ 1.73 to 3.45 µM) | MIC (Streptococcus pneumoniae): 1 µg/mL (≈ 3.45 µM) | MIC (Streptococcus agalactiae): 4 µg/mL (≈ 13.8 µM) | MIC [6]: 0.01 µg/mL (≈ 0.0345 µM) | MIC (Citrobacter freundii): 0.5 µg/mL (≈ 1.73 µM) | MIC [7]: 0.5 to 1 µg/mL (≈ 1.73 to 3.45 µM) | MIC (Escherichia coli): 0.1 to 0.5 µg/mL (≈ 0.345 to 1.73 µM) | MIC [8]: 0.01 µg/mL (≈ 0.0345 µM) | MIC (Staphylococcus aureus [9]): 0.01 µg/mL (≈ 0.0345 µM) | MIC [10]: 0.5 to 1 µg/mL (≈ 1.73 to 3.45 µM) | MIC (Enterococcus faecalis): 8 µg/mL (≈ 27.6 µM) | MIC (Enterococcus faecium): 4 µg/mL (≈ 13.8 µM) | MIC [11]: 0.01 µg/mL (≈ 0.0345 µM) | MIC (Pseudomonas aeruginosa): 32 µg/mL (≈ 111 µM) | MIC (Klebsiella pneumoniae): 0.1 µg/mL (≈ 0.345 µM) | MIC [12]: 0.01 µg/mL (≈ 0.0345 µM) | MIC (Staphylococcus aureus [13]): 0.01 µg/mL (≈ 0.0345 µM) | MIC (Serratia marcescens): 64 µg/mL (≈ 221 µM) | MIC (Streptococcus viridans): 4 µg/mL (≈ 13.8 µM) | MIC (Salmonella enteritidis): 0.5 to 1 µg/mL (≈ 1.73 to 3.45 µM) | MIC [14]: 0.5 to 1 µg/mL (≈ 1.73 to 3.45 µM)
